Calls of active or inactive are those of the source. No cut-off for these calls is given here.

The subject of data set [1] is Brain. Put plainly: Inhibition of lipid peroxidation in Wistar rat brain homogenates by TBARS assay. It is filed as functional, tissue-based. The method in brief: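 Male Wistar rat brain homogenate autooxidized at 37 °C for 30 min with or without compound. Lipid peroxidation read by a modified thiobarbituric acid (TBARS) test; IC50 derived.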
The test system of data set [2] is Rattus norvegicus. Put plainly: Memory improving activity in po dosed rat passive avoidance model assessed as effect on cycloheximide-induced amnesia. It counts as functional. The conditions noted are these: read-out: MED. Put shortly:
(§1)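 Passive avoidance: one day after training, compound (0.1–30 mg/kg) or vehicle given orally 30 min before a retention trial. Read-out was latency to move from the light to the dark room; minimum effective dose (MED) reported.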

The subject of data set [3] is Rattus norvegicus. The data set is described as follows: Memory improving activity in rat passive avoidance model assessed as effect on cycloheximide-induced amnesia at 0.1 mg/kg, po. It counts as functional, organism-based. The arrangement: dose 0.1 mg/kg. Put shortly: as §1
Data set [4] concerns Rattus norvegicus. Put plainly: Toxicity in po dosed rat. The conditions noted are these: in vivo. It counts as organism-based.
The nature of data set [5]: DPPH radical scavenging activity at 100 uM relative to control. It counts as ADME. The method in brief: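 DPPH 100 μM in ethanol; compound added in ethanol to a final 100 μM; optical density read; scavenging expressed as a percentage of the optical density of a control with excess vitamin C.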
(The DPPH test is a chemical assay of radical scavenging.)

In data set [1], `CCCCc1ccc(-c2c(C)[nH]c(=O)n2CCCC)cc1` displayed an IC50 of 12 µM.

In data set [1], `CCCCCCCCc1ccc(-c2c(C)[nH]c(=O)n2C2CCCCC2)cc1` returned an IC50 of 10.3 µM.

For the compound `Cc1[nH]c(=O)n(C2CCCCC2)c1-c1ccc(Oc2ccccc2)cc1`, in data set [1], half-maximal inhibition (IC50) required 7.9 µM. Besides, the minimal effective dose in data set [2] came out at 0.1 mg/kg.

Regarding `CCCCCCCc1ccc(-c2c(C)[nH]c(=O)n2C2CCCCC2)cc1`, the IC50 in data set [1] was 8.7 µM.

In data set [1], `CCCCCCc1ccc(-c2c(C)[nH]c(=O)n2C)cc1` showed a half-inhibitory concentration (IC50) of 9 µM. For the same compound, in data set [2], the minimal effective dose was 0.3 mg/kg.

`CCCCc1ccc(-c2c(C)[nH]c(=O)n2-c2ccccc2)cc1` yielded a half-maximal inhibitory concentration (IC50) in data set [1] of 16.6 µM.

Compound `Cc1[nH]c(=O)n(C2CCCCC2)c1-c1cccc(OC(C)C)c1` yielded an IC50 in data set [1] of 10.4 µM.

Compound `CCCc1ccc(-c2c(C)[nH]c(=O)n2C2CCCCC2)cc1` displayed an IC50 in data set [1] of 13.9 µM.

In turn, `Cc1[nH]c(=O)n(C2CCCCC2)c1-c1ccc(OC(C)C)cc1` had a half-inhibitory concentration (IC50) in data set [1] of 13 µM.

In the case of `Cc1[nH]c(=O)n(C)c1-c1ccc(C(C)(C)C)cc1`, in data set [1], the concentration for half-maximal inhibition (IC50) is 8.4 µM.

With `CCCCCCCCCCCCOc1ccc(-c2c(C)[nH]c(=O)n2C)cc1`, the IC50 in data set [1] was determined as 9.7 µM. The minimal effective dose in data set [2] was 0.1 mg/kg.

On to `CCCCCCCCCCCCCCCCCCc1ccc(-c2c(C)[nH]c(=O)n2C)cc1`, for which the IC50 in data set [1] is greater than 100 µM.

Consider `CCCCCCCCCCc1ccc(-c2c(C)[nH]c(=O)n2C)cc1`, for which, in data set [1], the midpoint of inhibition, the IC50, lay at 7.9 µM. In addition, in data set [2], the minimal effective dose worked out at 0.3 mg/kg.

On to `Cc1[nH]c(=O)n(C)c1-c1ccc(OC(C)C)cc1`, for which, in data set [1], the IC50 came out at 20.4 µM.

Take `COc1ccc(-c2c(C)[nH]c(=O)n2C)cc1`: the IC50 in data set [1] came to 147 µM.

As for `Cc1ccc(-c2c(C)[nH]c(=O)n2C)cc1`, half-maximal inhibition in data set [1] (IC50) was put at 85.3 µM.

As for `CCCCCCCOc1ccc(-c2c(C)[nH]c(=O)n2C)cc1`, in data set [1], the 50% inhibitory concentration (IC50) is 5.7 µM. Besides, in data set [3], the outcome was inactive.

Turning to `CCCCCCCCCCCCCCc1ccc(-c2c(C)[nH]c(=O)n2C2CCCCC2)cc1`, the IC50 in data set [1] was greater than 100 µM.

`CCCCCCCCCCCCCCCCCCOc1ccc(-c2c(C)[nH]c(=O)n2C2CCCCC2)cc1`: the half-maximal inhibitory concentration (IC50) in data set [1] was greater than 100 µM.

`CCCCc1ccc(-c2c(C)[nH]c(=O)n2C)cc1` yielded an IC50 in data set [1] of 10.7 µM. Also, the Activity was greater than 1000 mg/kg in data set [4] and 98% in data set [5]. Besides, the minimal effective dose in data set [2] turned out to be 0.1 mg/kg.

Compound `Cc1[nH]c(=O)n(C2CCCCC2)c1-c1ccc(OCCC(C)C)cc1` displayed an IC50 in data set [1] of 7.2 µM. In addition, the result in data set [3] was inactive.

`Cc1[nH]c(=O)n(C)c1-c1ccc(C2CCCCC2)cc1`: the midpoint of inhibition in data set [1], the IC50, lay at 10 µM. In addition, the Activity in data set [4] was greater than 1000 mg/kg. For the same compound, the minimal effective dose in data set [2] amounted to 0.1 mg/kg.

As to `CCCCOc1ccc(-c2c(C)[nH]c(=O)n2C2CCCCC2)cc1`, the IC50 in data set [1] stood at 13.9 µM. Further, the Activity in data set [5] is reported as 88%.

On to `CCCCCCCCCCCCOc1ccc(-c2c(C)[nH]c(=O)n2C2CCCCC2)cc1`, for which, in data set [1], half-maximal inhibition (IC50) required 52.4 µM.

`CCCCCCCCCCCCc1ccc(-c2c(C)[nH]c(=O)n2C2CCCCC2)cc1` displayed an IC50 in data set [1] greater than 100 µM.

In data set [1], `Cc1[nH]c(=O)n(C2CCCCC2)c1-c1ccc(C2CCCCC2)cc1` had an IC50 of 28.9 µM.

In the case of `Cc1[nH]c(=O)n(C)c1-c1ccc(Oc2ccccc2)cc1`, the IC50 in data set [1] was determined as 8.1 µM. Moreover, the outcome in data set [3] was inactive.

For the compound `CCCCc1ccc(-c2c(C)[nH]c(=O)n2Cc2ccccc2)cc1`, the concentration for half-maximal inhibition (IC50) in data set [1] turned out to be 12.4 µM. Also, the Activity in data set [5] amounted to 59%.

As for `CCCCCCOc1ccc(-c2c(C)[nH]c(=O)n2C)cc1`, the IC50 in data set [1] was 7.3 µM. Moreover, in data set [3], the outcome was inactive.

In turn, `CCCCn1c(-c2ccccc2)c(C)[nH]c1=O` came in with a half-maximal inhibitory concentration (IC50) in data set [1] greater than 100 µM.

`CCCCCCCCCCCCCCCCCCOc1ccc(-c2c(C)[nH]c(=O)n2C)cc1`: the IC50 in data set [1] was greater than 100 µM.

In turn, `CCCCCCCCc1ccc(-c2c(C)[nH]c(=O)n2C)cc1` showed an IC50 in data set [1] of 19.4 µM.

Regarding `Cc1[nH]c(=O)n(C)c1-c1ccc(-c2ccccc2)cc1`, in data set [1], inhibition was half-maximal at 6.3 µM (IC50). The compound also returned an Activity in data set [4] greater than 1000 mg/kg. Also, the minimal effective dose in data set [2] is 0.3 mg/kg.

Take `CCCCCCCCOc1ccc(-c2c(C)[nH]c(=O)n2C2CCCCC2)cc1`: the midpoint of inhibition in data set [1], the IC50, lay at 8.5 µM. Moreover, the minimal effective dose in data set [2] is 30 mg/kg.

For the compound `CCCCCCCc1ccc(-c2c(C)[nH]c(=O)n2C)cc1`, the concentration for half-maximal inhibition (IC50) in data set [1] was determined as 8.4 µM. For the same compound, the minimal effective dose in data set [2] amounted to 30 mg/kg.

For the compound `CCCCCCCCOc1ccc(-c2c(C)[nH]c(=O)n2C)cc1`, in data set [1], the IC50 stood at 4 µM. In data set [2], the minimal effective dose turned out to be 30 mg/kg.

For `CCCCc1ccc(-c2c(C)[nH]c(=O)n2C2CCCCC2)cc1`, the concentration for half-maximal inhibition (IC50) in data set [1] came out at 27.1 µM.

In data set [1], `Cc1[nH]c(=O)n(C)c1-c1ccccc1` displayed a concentration for half-maximal inhibition (IC50) greater than 100 µM.

As for `CCCCc1ccc(-c2c(C)[nH]c(=O)n2C(C)C)cc1`, the IC50 in data set [1] worked out at 10.7 µM. In data set [5], this compound returned an Activity of 78%.

`CCCCCCOc1ccc(-c2c(C)[nH]c(=O)n2C2CCCCC2)cc1`: the IC50 in data set [1] worked out at 8.5 µM. For the same compound, the outcome in data set [3] was inactive.

In data set [1], `CCCc1ccc(-c2c(C)[nH]c(=O)n2C)cc1` showed an IC50 of 21.5 µM.

In turn, `CCCCCCCCCCCCCCCCCCc1ccc(-c2c(C)[nH]c(=O)n2C2CCCCC2)cc1` registered an IC50 in data set [1] greater than 100 µM.

In data set [1], `CCCCCCCCCCCCCCc1ccc(-c2c(C)[nH]c(=O)n2C)cc1` yielded a 50% inhibitory concentration (IC50) of 43.8 µM.

On to `Cc1[nH]c(=O)n(C)c1-c1ccc(CC(C)C)cc1`, for which the IC50 in data set [1] turned out to be 7.8 µM. In addition, the minimal effective dose in data set [2] came to 30 mg/kg.

For the compound `CCCCc1ccc(-c2c(CC)[nH]c(=O)n2C)cc1`, the IC50 in data set [1] worked out at 13.9 µM.

For `CCCCCOc1ccc(-c2c(C)[nH]c(=O)n2C2CCCCC2)cc1`, in data set [1], half-maximal inhibition (IC50) required 9.1 µM. Besides, the outcome in data set [3] was inactive.

In turn, `CCCCCCc1ccc(-c2c(C)[nH]c(=O)n2C2CCCCC2)cc1` had an IC50 in data set [1] of 13.7 µM.

On to `CCCCCCCCCCOc1ccc(-c2c(C)[nH]c(=O)n2C2CCCCC2)cc1`, for which half-maximal inhibition in data set [1] (IC50) required 10.5 µM. Further, the minimal effective dose in data set [2] came out at 0.1 mg/kg.

`Cc1[nH]c(=O)n(C2CCCCC2)c1-c1ccccc1` had an IC50 in data set [1] of 47.6 µM.

As to `CCCCCCCCCCCCc1ccc(-c2c(C)[nH]c(=O)n2C)cc1`, in data set [1], half-maximal inhibition (IC50) was put at 13 µM.

In turn, `CCCCCc1ccc(-c2c(C)[nH]c(=O)n2C)cc1` had a 50% inhibitory concentration (IC50) in data set [1] of 5.9 µM.

With `Cc1[nH]c(=O)n(C2CCCCC2)c1-c1ccccc1OC(C)C`, the IC50 in data set [1] was found to be 21.5 µM.

For the compound `CCCCCCCCCCOc1ccc(-c2c(C)[nH]c(=O)n2C)cc1`, the IC50 in data set [1] was determined as 6.9 µM. Further, the minimal effective dose in data set [2] was determined as 0.1 mg/kg.

Regarding `CCCCCOc1ccc(-c2c(C)[nH]c(=O)n2C)cc1`, in data set [1], half-maximal inhibition (IC50) was put at 4.5 µM. The result in data set [3] was inactive.

Consider `COc1ccc(-c2c(C)[nH]c(=O)n2C2CCCCC2)cc1`, for which inhibition in data set [1] was half-maximal at 20.4 µM (IC50).

In data set [1], `Cc1[nH]c(=O)n(C)c1-c1ccc(OCCC(C)C)cc1` showed a concentration for half-maximal inhibition (IC50) of 6.6 µM. For the same compound, in data set [3], the result was inactive.

In turn, `Cc1[nH]c(=O)n(C2CCCCC2)c1-c1ccc(CC(C)C)cc1` showed an IC50 in data set [1] of 10.9 µM.

In data set [1], `Cc1[nH]c(=O)n(C2CCCCC2)c1-c1ccc(OCc2ccccc2)cc1` gave an IC50 of 8.3 µM. Moreover, in data set [2], the minimal effective dose was determined as 0.1 mg/kg.

In data set [1], `CCCCCCCCCCc1ccc(-c2c(C)[nH]c(=O)n2C2CCCCC2)cc1` came in with an IC50 of 27 µM.

Compound `CCCCCc1ccc(-c2c(C)[nH]c(=O)n2C2CCCCC2)cc1` yielded a half-inhibitory concentration (IC50) in data set [1] of 10.6 µM.

Consider `CCCCCCCOc1ccc(-c2c(C)[nH]c(=O)n2C2CCCCC2)cc1`, for which the concentration for half-maximal inhibition (IC50) in data set [1] turned out to be 11.6 µM.

As to `Cc1[nH]c(=O)n(C)c1-c1ccc(OCc2ccccc2)cc1`, in data set [1], the half-inhibitory concentration (IC50) was 6.7 µM. Besides, the result in data set [3] was inactive.

`CCCCOc1ccc(-c2c(C)[nH]c(=O)n2C)cc1` yielded an IC50 in data set [1] of 5.1 µM. For the same compound, the minimal effective dose in data set [2] was found to be 0.3 mg/kg.

On to `Cc1[nH]c(=O)n(C2CCCCC2)c1-c1ccc(-c2ccccc2)cc1`, for which it took 10.9 µM to reach half-maximal inhibition in data set [1] (IC50). For the same compound, the minimal effective dose in data set [2] amounted to 0.1 mg/kg.

A word on the IC50: it is the midpoint of a concentration-inhibition curve. Low readings indicate inhibition by little substance, high ones a need for much substance.

Values taken from ChEMBL document CHEMBL1143188, “5-Aryl-imidazolin-2-ones as a scaffold for potent antioxidant and memory-improving activity” (Bioorg Med Chem Lett, 2008).
